Assay results from ChEMBL document CHEMBL4765329, “Exploration of carbamide derived pyrimidine-thioindole conjugates as potential VEGFR-2 inhibitors with anti-angiogenesis effect” (Eur J Med Chem, 2020).
pIC50: −log10 of the molar value. Calls of active or inactive are those of the source. The calls are words filed in the database; no cut-off is given here.

Columns and labels:
A549 = experiment: cells; settings: Homo sapiens, A549, 72 h
PC-3 = experiment: cells; settings: Homo sapiens, PC-3, 72 h
MDA-MB-231 [1] = experiment: cells; settings: Homo sapiens, MDA-MB-231, 72 h
HepG2 = experiment: cells; settings: Homo sapiens, HepG2, 72 h
HUVEC [2] = experiment: Antiangiogenic activity against human HUVEC cells assessed as inhibition of tube formation measured after 16 hrs by matrigel based tube formation assay; type: functional, cell-based; settings: dose 2.5-5 µM
How it was run: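 HUVECs were plated on Matrigel with 2.5 and 5 μM test agent, alongside a reference VEGFR-2 inhibitor. Tube networks were imaged, and quantification covered cell-covered area, tube length, branching points and total loops.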

HUVEC [3] = experiment: Antimigratory activity against human HUVEC cells assessed as inhibition of cell invasion measured by inverted fluorescence microscope based transwell assay; type: functional; settings: dose 2.5-5 µM
How it was run: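 A Boyden chamber (transwell) invasion assay used HUVECs passing through Matrigel and a membrane barrier. Treatment was 2.5 and 5 µM, with a reference VEGFR-2 inhibitor as standard. Invaded cells on the bottom side were compared with untreated control.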

MDA-MB-231 [4] = experiment: Antimigratory activity against human MDA-MB-231 cells assessed as inhibition of cell migration at 2.5 uM measured after 24 hrs by phase contrast microscope based wound healing assay; type: functional
How it was run: (§1)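 Confluent MDA-MB-231 monolayers (DMEM, 10% FBS) were scratched with a sterile pipette tip and then treated. Wound closure was imaged by phase contrast microscopy after 24 h and compared with untreated control.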

MDA-MB-231 [5] = experiment: Antimigratory activity against human MDA-MB-231 cells assessed as inhibition of cell migration at 5 uM measured after 24 hrs by phase contrast microscope based wound healing assay; type: functional
How it was run: as §1

MDA-MB-231 [6] = experiment: Induction of apoptosis in human MDA-MB-231 cells assessed as induction of morphological changes by measuring chromatin condensation measured after 48 hrs by Hoechst stain based flourescence assay in relative to control; type: functional, cell-based; settings: dose 2.5-5 µM
How it was run: (§2)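 MDA-MB-231 cells were treated at 2.5 and 5 µM and stained with Hoechst. Nuclei were examined by fluorescence for chromatin condensation, nuclear shrinkage, and pyknotic or fragmented nuclei against untreated control.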

MDA-MB-231 [7] = experiment: Induction of apoptosis in human MDA-MB-231 cells assessed as induction of morphological changes by measuring nuclear shrinkage and fragmentation in nucleus measured after 48 hrs by Hoechst stain based flourescence assay in relative to control; type: functional, cell-based; settings: dose 2.5-5 µM
How it was run: as §2

MDA-MB-231 [8] = experiment: Induction of apoptosis in human MDA-MB-231 cells assessed as viable cells at 2.5 uM measured after 48 hrs by Annexin V-FITC/Propidium iodide stain based flow cytometry assay (reference value: 95.3%); type: functional; settings: read-out: Activity
MDA-MB-231 [9] = experiment: Induction of apoptosis in human MDA-MB-231 cells assessed as early apoptotic cells at 2.5 uM measured after 48 hrs by Annexin V-FITC/Propidium iodide stain based flow cytometry assay (reference value: 3.2%); type: functional
MDA-MB-231 [10] = experiment: Induction of apoptosis in human MDA-MB-231 cells assessed as late apoptotic cells at 2.5 uM measured after 48 hrs by Annexin V-FITC/Propidium iodide stain based flow cytometry assay (reference value: 1.2%); type: functional
MDA-MB-231 [11] = experiment: Induction of apoptosis in human MDA-MB-231 cells assessed as necrotic cells at 2.5 uM measured after 48 hrs by Annexin V-FITC/Propidium iodide stain based flow cytometry assay (reference value: 0.3%); type: functional
MDA-MB-231 [12] = experiment: Induction of apoptosis in human MDA-MB-231 cells assessed as viable cells at 5 uM measured after 48 hrs by Annexin V-FITC/Propidium iodide stain based flow cytometry assay (reference value: 95.3%); type: functional; settings: read-out: Activity
MDA-MB-231 [13] = experiment: Induction of apoptosis in human MDA-MB-231 cells assessed as early apoptotic cells at 5 uM measured after 48 hrs by Annexin V-FITC/Propidium iodide stain based flow cytometry assay (reference value: 3.2%); type: functional
MDA-MB-231 [14] = experiment: Induction of apoptosis in human MDA-MB-231 cells assessed as late apoptotic cells at 5 uM measured after 48 hrs by Annexin V-FITC/Propidium iodide stain based flow cytometry assay (reference value: 1.2%); type: functional
MDA-MB-231 [15] = experiment: Induction of apoptosis in human MDA-MB-231 cells assessed as necrotic cells at 5 uM measured after 48 hrs by Annexin V-FITC/Propidium iodide stain based flow cytometry assay (reference value: 0.3%); type: functional
MDA-MB-231 [16] = experiment: Induction of mitochondrial membrane potential loss in human MDA-MB-231 cells assessed as increase in depolarised cells measured after 48 hrs by JC-1 stain based flow cytometry assay relative to control; type: functional, cell-based; settings: dose 2.5-5 µM
How it was run: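 MDA-MB-231 cells were treated at 2.5 and 5 µM and stained with JC-1. Depolarised mitochondria were scored by green monomer signal and healthy mitochondria by red J-aggregates, against control.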

MDA-MB-231 [17] = experiment: Induction of mitochondrial membrane potential loss in human MDA-MB-231 cells assessed as generation of ROS at 2.5 uM measured after 48 hrs by carboxy […] stain based flow cytometry assay relative to control; type: functional, cell-based
How it was run: (§3)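 MDA-MB-231 cells were treated at several doses and stained with carboxy-H2DCFDA. ROS were read as green DCF fluorescence relative to untreated control.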

MDA-MB-231 [18] = experiment: Induction of mitochondrial membrane potential loss in human MDA-MB-231 cells assessed as generation of ROS at 5 uM measured after 48 hrs by carboxy […] stain based flow cytometry assay relative to control; type: functional, cell-based
How it was run: as §3

Row | SMILES | pIC50 (A549) | pIC50 (PC-3) | pIC50 (MDA-MB-231 [1]) | pIC50 (HepG2) | other results
1 | COc1cc(NC(=O)Nc2nc(Nc3cc(OC)cc(OC)c3)cc(Sc3c[nH]c4ccccc34)n2)cc(OC)c1 | < 4.30 | 4.93 | < 4.30 | 4.61 | –
2 | COc1ccc(NC(=O)Nc2nc(Sc3c[nH]c4ccccc34)cc(N3CCCC3)n2)cc1 | 4.93 | 4.67 | 4.88 | 4.69 | –
3 | O=C(Nc1ccccc1)Nc1nc(Sc2c[nH]c3ccccc23)cc(N2CCN(Cc3ccccc3)CC2)n1 | < 4.30 | 4.37 | 4.99 | 5.09 | –
4 | COc1ccc(NC(=O)Nc2nc(Sc3c[nH]c4ccccc34)cc(N3CCN(Cc4ccccc4)CC3)n2)cc1 | 4.37 | 4.78 | 5.05 | 4.67 | –
5 | Cc1cc(Cl)ccc1NC(=O)Nc1nc(Sc2c[nH]c3ccccc23)cc(N2CCOCC2)n1 | < 4.30 | 4.47 | 5.06 | 5.08 | –
6 | Cc1cc(Cl)ccc1NC(=O)Nc1nc(Sc2c[nH]c3ccccc23)cc(N2CCN(Cc3ccccc3)CC2)n1 | < 4.30 | 4.65 | 4.66 | 4.93 | –
7 | Cc1ccc(C)c(NC(=O)Nc2nc(Sc3c[nH]c4ccccc34)cc(N3CCN(Cc4ccccc4)CC3)n2)c1 | < 4.30 | 4.76 | 4.72 | 4.79 | –
8 | O=C(Nc1ccccc1)Nc1nc(Sc2c[nH]c3ccccc23)cc(N2CCN(c3ccccn3)CC2)n1 | 4.52 | 4.66 | 4.71 | 5.05 | –
9 | O=C(Nc1ccc(Cl)cc1)Nc1nc(Sc2c[nH]c3ccccc23)cc(N2CCCC2)n1 | 5.19 | 4.98 | – | 5.10 | inhibition (HUVEC [2]): Dose-dependent effect; inhibition (HUVEC [3]): Dose-dependent effect; inhibition (MDA-MB-231 [4]): Active; inhibition (MDA-MB-231 [5]): Active; Activity (MDA-MB-231 [6]): Dose-dependent effect; Activity (MDA-MB-231 [7]): Dose-dependent effect; viability at 2.5 µM (MDA-MB-231 [8]): 76.2%; Activity (MDA-MB-231 [9]): 19.4%; Activity (MDA-MB-231 [10]): 3.8%; Activity (MDA-MB-231 [11]): 0.5%; viability at 5 µM (MDA-MB-231 [12]): 51.4%; Activity (MDA-MB-231 [13]): 36.6%; Activity (MDA-MB-231 [14]): 11.2%; Activity (MDA-MB-231 [15]): 0.9%; Activity (MDA-MB-231 [16]): Active; Activity (MDA-MB-231 [17]): Active; Activity (MDA-MB-231 [18]): Active
10 | O=C(Nc1ccccc1)Nc1nc(Nc2ccc(Cl)cc2)cc(Sc2c[nH]c3ccccc23)n1 | 4.31 | 4.49 | 4.99 | 4.90 | –
11 | O=C(Nc1ccccc1)Nc1nc(Nc2ccccc2)cc(Sc2c[nH]c3ccccc23)n1 | < 4.30 | 4.58 | 4.44 | 4.84 | –
12 | COc1ccc(NC(=O)Nc2nc(Sc3c[nH]c4ccccc34)cc(N3CCN(c4ccccn4)CC3)n2)cc1 | < 4.30 | 4.48 | 4.55 | 4.94 | –
13 | CNC(=O)c1cc(Oc2ccc(NC(=O)Nc3ccc(Cl)c(C(F)(F)F)c3)cc2)ccn1 [SORAFENIB] | – | 5.01 | 4.93 | 5.24 | inhibition (HUVEC [2]): Dose-dependent effect; inhibition (HUVEC [3]): Dose-dependent effect; inhibition (MDA-MB-231 [4]): Active; inhibition (MDA-MB-231 [5]): Active
14 | Cc1ccc(NC(=O)Nc2nc(Nc3ccccc3)cc(Sc3c[nH]c4ccccc34)n2)cc1 | 4.63 | 4.73 | 4.87 | 4.83 | –
15 | Cc1ccc(C)c(NC(=O)Nc2nc(Sc3c[nH]c4ccccc34)cc(N3CCCCC3)n2)c1 | 4.60 | < 4.30 | – | 5.19 | Activity (MDA-MB-231 [6]): Dose-dependent effect; Activity (MDA-MB-231 [7]): Dose-dependent effect; Activity (MDA-MB-231 [16]): Active; Activity (MDA-MB-231 [17]): Active; Activity (MDA-MB-231 [18]): Active
16 | O=C(Nc1ccccc1)Nc1nc(Sc2c[nH]c3ccccc23)cc(N2CCOCC2)n1 | 4.58 | 4.85 | 4.92 | 5.15 | –
17 | Cc1cc(Cl)ccc1NC(=O)Nc1nc(NC2CC2)cc(Sc2c[nH]c3ccccc23)n1 | 4.50 | 4.95 | 4.84 | 5.01 | –
18 | Cc1cc(Cl)ccc1NC(=O)Nc1nc(Nc2ccccc2)cc(Sc2c[nH]c3ccccc23)n1 | < 4.30 | 4.38 | 4.77 | 5.08 | –
19 | O=C(Nc1ccc(Cl)cc1)Nc1nc(Sc2c[nH]c3ccccc23)cc(N2CCOCC2)n1 | 4.66 | 4.55 | 5.16 | 4.65 | –
20 | Cc1cc(Cl)ccc1NC(=O)Nc1nc(Sc2c[nH]c3ccccc23)cc(N2CCN(c3ccccn3)CC2)n1 | < 4.30 | 4.70 | 4.46 | 5.12 | –
21 | O=C(Nc1ccccc1)Nc1nc(NC2CC2)cc(Sc2c[nH]c3ccccc23)n1 | < 4.30 | 4.76 | 5.10 | 4.84 | –
22 | COc1ccc(NC(=O)Nc2nc(Nc3cc(OC)cc(OC)c3)cc(Sc3c[nH]c4ccccc34)n2)cc1 | < 4.30 | 4.82 | 5.02 | 4.76 | –
23 | Cc1cc(Cl)ccc1NC(=O)Nc1nc(Sc2c[nH]c3ccccc23)cc(N2CCCC2)n1 | 5.05 | 4.89 | 5.03 | 5.15 | –
24 | O=C(Nc1ccc(Cl)cc1)Nc1nc(Sc2c[nH]c3ccccc23)cc(N2CCCCC2)n1 | 4.73 | 4.37 | 4.99 | 4.83 | –
25 | O=C(Nc1ccccc1)Nc1nc(Sc2c[nH]c3ccccc23)cc(N2CCCCC2)n1 | 4.48 | 4.92 | 5.09 | 4.68 | –
26 | COc1ccc(NC(=O)Nc2nc(Sc3c[nH]c4ccccc34)cc(N3CCOCC3)n2)cc1 | 4.48 | 4.90 | 5.10 | 4.99 | –
27 | O=C(Nc1ccccc1)Nc1nc(Sc2c[nH]c3ccccc23)cc(N2CCCC2)n1 | 4.67 | 4.83 | 5.10 | 4.94 | –
28 | COc1ccc(NC(=O)Nc2nc(Sc3c[nH]c4ccccc34)cc(N3CCCCC3)n2)cc1 | 4.87 | 4.76 | 5.14 | 4.77 | –
